Test [1] in a line: Cytotoxicity against human BC1 cells at 20 ug/mL. Format: functional.
For test [2], the system named is KB. Put plainly: Cytotoxicity against human KB cells at 20 ug/mL. In kind it is functional.
For test [3], the system named is Vero. The experiment in a line: Cytotoxicity against african green monkey Vero cells at 20 ug/mL. In kind it is functional. To be noted: Chlorocebus sabaeus.
For the next test, the system named is Plasmodium falciparum. The experiment in a line: Antimalarial activity against Plasmodium falciparum K1 by [3H]hypoxanthine uptake. In kind it is functional, organism-based. A digest of the protocol: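 P. falciparum K1 (multidrug-resistant) asexual erythrocytic stages were kept in continuous in vitro culture. Activity was measured by a microculture radioisotope method. EC50 is the concentration giving 50% reduction in parasite growth, read as in vitro [3H]hypoxanthine uptake.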

The test system of test [4] is KB. Put plainly: Cytotoxicity against human KB cells. Format: functional, cell-based.
Test [5] relates to Vero. The experiment in a line: Cytotoxicity against african green monkey Vero cells. Format: functional, cell-based, Chlorocebus sabaeus.
Test [6] is described as follows: Cytotoxicity against human BC1 cells. Format: functional, cell-based.

As a reminder, the inhibition is the drop in the measured response relative to a control, in per cent. Broadly, the EC50 is the concentration at which the effect is half-maximal.

Converted amounts (≈) assume the structure as drawn.

With `C[C@@H]1CC[C@H]2[C@@H](C)C(=O)O[C@@H]3O[C@@]4(C)CC[C@@H]1[C@]32OO4` [ARTEMISININ], the inhibition at 20 µg/mL (in test [1]; in the test on KB [2]; in the test on Vero [3]) was less than 50% throughout.
Take `CC1=C[C@H]2O[C@@H]3C[C@H]4OC(=O)/C=C\C=C\[C@H]([C@@H](C)O)OCC[C@@H](C)[C@H](O)C(=O)OC[C@@]2(CC1)[C@]4(C)[C@]31CO1` [RORIDIN A]: the EC50 in the test on Plasmodium falciparum was found to be 0.31 ng/mL (≈ 0.582 nM); with KB [4] it was 1 ng/mL (≈ 1.88 nM); with Vero [5] it was 1.7 ng/mL (≈ 3.19 nM); in test [6], 5 ng/mL (≈ 9.39 nM).
The matching figures for `CC(=O)O[C@H](C)[C@H]1/C=C/C=C\C(=O)O[C@@H]2C[C@H]3O[C@@H]4C=C(C)CC[C@]4(COC(=O)/C=C(\C)CCO1)[C@]2(C)[C@]31CO1` [RORIDIN E ACETATE]: 0.06 ng/mL, 14 ng/mL, 4.1 ng/mL and 15 ng/mL.
Consider `CC1=C[C@H]2O[C@@H]3C[C@H]4OC(=O)/C=C\C=C\[C@H]([C@@H](C)O)OCC/C(C)=C/C(=O)OC[C@@]2(CC1)[C@]4(C)[C@]31CO1` [RORIDIN E], for which the EC50 is 0.15 ng/mL (≈ 0.291 nM) in the test on Plasmodium falciparum, 0.5 ng/mL (≈ 0.972 nM) in the test on KB [4], 0.4 ng/mL (≈ 0.777 nM) in the test with Vero [5] and 0.7 ng/mL (≈ 1.36 nM) in test [6].
Consider `CC1=C[C@H]2O[C@@H]3C[C@H]4OC(=O)/C=C\C=C\C(=O)OCC[C@@H](C)[C@H](O)C(=O)OC[C@@]2(CC1)[C@]4(C)[C@]31CO1` [VERRUCARIN A], for which the EC50 with Plasmodium falciparum amounted to 0.9 ng/mL (≈ 1.79 nM); with KB [4] it was 1.2 ng/mL (≈ 2.39 nM); in the test with Vero [5], 1.1 ng/mL (≈ 2.19 nM); in test [6], 4.2 ng/mL (≈ 8.36 nM).
As for `CC1=C[C@H]2O[C@@H]3C[C@H]4OC(=O)/C=C\C=C\C(=O)OCC/C(C)=C/C(=O)OC[C@@]2(CC1)[C@]4(C)[C@]31CO1` [VERRUCARIN J], the half-maximal effective concentration (EC50) in the test with Plasmodium falciparum was 0.2 ng/mL (≈ 0.413 nM); with KB [4], 3.9 ng/mL (≈ 8.05 nM); with Vero [5] it was 1.2 ng/mL (≈ 2.48 nM); in test [6] it was 14 ng/mL (≈ 28.9 nM).
